{"data": "Measured values collected from several papers", "target": "TGF-beta receptor type-1 (TGFBR1, Homo sapiens, UniProt P36897)", "One construct used (P36897 34-503)": "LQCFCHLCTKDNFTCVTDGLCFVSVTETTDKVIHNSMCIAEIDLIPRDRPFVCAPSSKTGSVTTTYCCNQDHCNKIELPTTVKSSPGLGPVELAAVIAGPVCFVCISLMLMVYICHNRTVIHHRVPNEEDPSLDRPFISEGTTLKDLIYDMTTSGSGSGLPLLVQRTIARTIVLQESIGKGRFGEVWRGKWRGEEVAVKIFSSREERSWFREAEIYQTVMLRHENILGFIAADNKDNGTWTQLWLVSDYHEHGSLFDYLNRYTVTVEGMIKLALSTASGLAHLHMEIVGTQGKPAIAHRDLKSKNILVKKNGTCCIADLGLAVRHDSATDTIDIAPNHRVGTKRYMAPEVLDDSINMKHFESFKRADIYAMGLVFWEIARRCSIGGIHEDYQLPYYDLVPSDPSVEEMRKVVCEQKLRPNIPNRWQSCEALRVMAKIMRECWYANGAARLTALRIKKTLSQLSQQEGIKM"}
{"SMILES": "O=C(N[C@H]1CCCCC/C=C\\C2C[C@@]2(C(=O)O)NC(=O)[C@@H]2C[C@@H](Oc3ccncc3)CN2C1=O)OC1CCCC1 (stereo partly shown)", "effect on": "cell-free assay", "method": "competition with immobilised ligand", "tested at": "1 µM", "remaining binding [%]": 100}
{"SMILES": "O=C(Nc1c[nH]nc1C(=O)NC1CCNCC1)c1cc(F)cc(F)c1", "effect on": "binding", "method": "competition with immobilised ligand", "tested at": "1 µM", "remaining binding [%]": 100}
{"SMILES": "Cc1cnn2ncc(-c3ccnc(N(C)C)n3)c2c1", "effect on": "binding", "tested at": "1 µM", "remaining binding [%]": 100}
{"SMILES": "N#Cc1ccccc1CSc1nnc2c(n1)[nH]c1ccccc12", "effect on": "binding", "method": "competition with immobilised ligand", "tested at": "10 µM", "remaining binding [%]": 100}
{"SMILES": "CC(C)(C)c1ccc(-c2nc(CBr)nn2-c2cccc(O)c2)cc1", "effect on": "cell-free assay", "method": "competition with immobilised ligand", "tested at": "10 µM", "remaining binding [%]": 90}
{"SMILES": "Cc1nc(Cc2cccc(C(F)(F)F)c2)sc1-c1ccc(C(N)=O)nc1", "effect on": "cell-free assay", "method": "competition with immobilised ligand", "tested at": "1 µM", "remaining binding [%]": 90}
{"SMILES": "Cc1cnc(Nc2ccc(C(=O)N3CCC(N4CCCC4)CC3)cc2)nc1-c1cc2ccccc2s1", "effect on": "binding", "method": "competition with immobilised ligand", "tested at": "1 µM", "remaining binding [%]": 48}
{"SMILES": "CN([C@@H]1CCc2c(CC(=O)O)c3ccccc3n2C1)S(=O)(=O)c1ccc(F)cc1", "effect on": "cell-free assay", "method": "competition with immobilised ligand", "tested at": "1 µM", "remaining binding [%]": 100}
{"SMILES": "CC1CCCN1c1nccc(-c2cnn3ncccc23)n1 (stereo not shown)", "effect on": "binding", "tested at": "1 µM", "remaining binding [%]": 100}
{"SMILES": "CC(=O)Nc1c(C(C)=O)c(=O)n(C)c2nc(-c3ccc(Cl)cc3Cl)c(-c3ccc(Cl)cc3)cc12", "effect on": "cell-free assay", "method": "competition with immobilised ligand", "tested at": "1 µM", "remaining binding [%]": 82}
{"SMILES": "C=CC(=O)N1CCC(C(=O)NCC(=O)N2CCN(c3nc(-c4cnc(N)nc4C(F)F)nc(N4CCOCC4)n3)CC2)CC1", "effect on": "binding", "method": "competition with immobilised ligand", "tested at": "1 µM", "remaining binding [%]": 100}
{"SMILES": "CCN1CCN(Cc2ccc(C(=O)Nc3ccc(C)c(Oc4ccc5c(c4)CC(=O)N5)c3)cc2C(F)(F)F)CC1", "effect on": "binding", "method": "competition with immobilised ligand", "tested at": "1 µM", "remaining binding [%]": 100}
{"SMILES": "O=C(Nc1cccnn1)N1CCC(=Cc2cccc(Oc3ccc(C(F)(F)F)cn3)c2)CC1", "effect on": "cell-free assay", "method": "competition with immobilised ligand", "tested at": "1 µM", "remaining binding [%]": 61}
{"SMILES": "F[C@@H]1CCN(c2nccc(-c3cnn4ncccc34)n2)C1", "effect on": "binding", "tested at": "1 µM", "remaining binding [%]": 100}
{"SMILES": "CNCc1ccccc1-c1csc([C@@H](C)Nc2nc(C)nc3cc(OC)c(OC)cc23)c1", "effect on": "cell-free assay", "method": "competition with immobilised ligand", "tested at": "1 µM", "remaining binding [%]": 74}
{"SMILES": "C[C@H]1CCN(c2nccc(-c3cnn4ncccc34)n2)C1", "effect on": "binding", "tested at": "1 µM", "remaining binding [%]": 76}
{"SMILES": "COCCOc1nc(-c2ccc(Cl)nc2)nc2c1CN(C(=O)c1ncn3ccccc13)CC2", "effect on": "cell-free assay", "method": "competition with immobilised ligand", "tested at": "0.1 µM", "remaining binding [%]": 100}
{"SMILES": "COc1cnc(Nc2cccc(S(N)(=O)=O)c2)nc1N1CCN(c2ccccc2)CC1", "effect on": "binding", "method": "competition with immobilised ligand", "tested at": "1 µM", "remaining binding [%]": 100}
{"SMILES": "CN(c1nccc(-c2cnn3ncccc23)n1)C1CC1", "effect on": "binding", "tested at": "1 µM", "remaining binding [%]": 32}
{"SMILES": "C[C@@H]1CN(c2ccc3ncc(-c4ccc5[nH]nc(C6CC6)c5c4)n3n2)C[C@H](C)O1", "effect on": "binding", "method": "competition with immobilised ligand", "tested at": "0.5 µM", "remaining binding [%]": 100}
{"SMILES": "N[C@H]1CCN(c2nccc(-c3cnn4ncccc34)n2)C1", "effect on": "binding", "tested at": "1 µM", "remaining binding [%]": 100}
{"SMILES": "O=C(NCCCN1CCOCC1)c1ccc(Nc2nccc(-c3cc4ccccc4s3)n2)cc1", "effect on": "binding", "method": "competition with immobilised ligand", "tested at": "1 µM", "remaining binding [%]": 58}
{"SMILES": "CCOCCn1cc(C(=O)Nc2ccc(-n3nc(-c4cccnc4)cc3C(F)(F)F)cn2)ccc1=O", "effect on": "cell-free assay", "method": "competition with immobilised ligand", "tested at": "1 µM", "remaining binding [%]": 100}
{"SMILES": "O=C(c1ccc(Nc2ncc(Cl)c(-c3ccc(Cl)s3)n2)cc1)N1CCC(N2CCCC2)CC1", "effect on": "binding", "method": "competition with immobilised ligand", "tested at": "1 µM", "remaining binding [%]": 55}
{"SMILES": "CN(C)c1ncc(F)c(-c2cnn3ncccc23)n1", "effect on": "binding", "tested at": "1 µM", "remaining binding [%]": 86}
